Published values pooled from the literature.
Compare with care: the assays were run in different laboratories.
Target: Mitogen-activated protein kinase 11 (MAPK11, Homo sapiens, UniProt Q15759)

Cn1c2c(Cl)c(Cl)ccc2c2cn[nH]c(=O)c21  ΔTm (thermal stability, DSF; 10 µM): 0.1 °C
NS(=O)(=O)c1cc(NC(=O)Cc2ccccc2)ccc1Oc1cccc(Cl)c1  remaining binding (cell-free assay, competition with immobilised ligand; 1 µM): 100%
Cn1c2c(c3ccc(Cl)c(Cl)c31)C(C#N)C(C)(C)NC2=O (centres unmarked)  ΔTm (thermal stability, DSF; 10 µM): 0.8 °C
CCC(=O)N[C@@H]1CC[C@H](C(=O)N(C)c2ccc(-c3nc4ccccc4o3)cc2)C1  remaining binding (cell-free assay, competition with immobilised ligand; 1 µM): 83%
Nc1nc(Nc2ccccc2)sc1C(=O)c1c(F)cccc1F  remaining activity (enzyme activity, inhibitor; 10 µM): 12%
C[S+]([O-])c1ccc(-c2nc(-c3ccncc3)c(-c3ccc(F)cc3)[nH]2)cc1 (centres unmarked)  remaining signal (cell-free assay; 0.5 µM): 68.9%
CS(=O)(=O)Nc1cccc(-c2csc(NC(=O)CSc3nc4nccnc4c(=O)n3CCc3ccccc3)n2)c1  inhibition (enzyme activity, inhibitor; 10 µM): 7%
Cn1c2c(c3ccc(Cl)c(Cl)c31)C(C#N)C1(CCN(C(=O)OC(C)(C)C)CC1)NC2=O (racemic)  ΔTm (thermal stability, DSF; 10 µM): -0.8 °C
CNCc1ccccc1-c1csc([C@H](C)Nc2nc(C)nc3cc(OC)c(OC)cc23)c1  remaining binding (cell-free assay, competition with immobilised ligand; 1 µM): 100%
c1ccc(CNc2nc(N3CCOc4ccccc43)nc3c2CCCC3)cc1  inhibition (target engagement in cells, inhibitor, chemoproteomics; 20 mM): -9.7%
COc1cc2c(Nc3ccc(Br)cc3F)ncnc2cc1OCC1CCN(C)CC1  remaining signal (cell-free assay; 0.5 µM): 97.1%
Cn1c2c(c3ccc(Cl)c(Cl)c31)C(C#N)C1(CCNCC1)NC2=O (racemic)  ΔTm (thermal stability, DSF; 10 µM): 0.2 °C
CNc1cccc2cc(C(=O)Nc3ccc(C(=O)O)cc3)c(=O)[nH]c12  inhibition (enzyme activity, inhibitor; 10 µM): -2.4%
CCCCNc1ncc2c(-c3ccc(F)cc3)nn(C[C@H]3CC[C@H](N)CC3)c2n1  inhibition (target engagement in cells, inhibitor, chemoproteomics; 20 mM): 36.9%
CC(C)(C)c1nc(-c2cccc(NS(=O)(=O)c3c(F)cccc3F)c2F)c(-c2ccnc(N)n2)s1  remaining activity (enzyme activity, inhibitor, radiometric; 1 µM): 104%
CNCc1ccc(-c2cc(-c3nc(-c4ccc(S(=O)(=O)C(C)C)cc4)cnc3N)on2)cc1  inhibition (enzyme activity, inhibitor; 0.4 µM): 2%
O=C(Nc1cnc(Oc2ccc(F)cc2)nc1)N1CCc2ncccc2[C@@H]1c1ccc(F)cc1  remaining binding (cell-free assay, competition with immobilised ligand; 1 µM): 84%
O=C1Nc2ccc(Cl)cc2C1=Cc1cc(Cl)c(O)c(Cl)c1  remaining signal (cell-free assay; 0.5 µM): 99.2%
CCCS(=O)(=O)Nc1ccc(F)c(C(=O)c2c[nH]c3ncc(-c4ccc(Cl)cc4)cc23)c1F  inhibition (enzyme activity, inhibitor; 1 µM): < 10%
COc1cc(Nc2cnc(C#N)c(O[C@H](C)CN(C)C)n2)ncc1-c1cnn(C)c1  remaining activity (enzyme activity, inhibitor, radiometric; 10 µM): 92%
CCCOc1ccc(OC)c(F)c1C(=O)c1ccc(C(=O)N[C@@H]2CNC[C@H]2NC(=O)c2ccc3[nH]ncc3c2)cc1  remaining activity (enzyme activity, inhibitor; 10 µM): 96%
CN1CC(Oc2cnc(C#N)cc2-c2ccn3nc(NC(=O)C4CC4)cc3c2)C1  inhibition (enzyme activity, inhibitor; 1 µM): 10%
O=C(O)[C@H]1[C@H](Cn2nnc3ccccc3c2=O)CC[C@@H]1C(=O)c1ccc(OCCC2CCOCC2)cc1  remaining binding (cell-free assay, competition with immobilised ligand; 1 µM): 78%
COc1cc2ncnc(Nc3ccc(Oc4ccccc4)c(C)c3C)c2cc1OC  inhibition (enzyme activity, inhibitor; 1 µM): 6%
Cn1nc(C(=O)NCc2ccc(C(=O)O)cc2)cc1-c1ccc2[nH]ccc2c1  remaining binding (cell-free assay, competition with immobilised ligand; 0.1 µM): 86%
Cc1ccc(Nc2nccc(N(C)c3ccc4c(C)n(C)nc4c3)n2)cc1S(N)(=O)=O  inhibition (enzyme activity, inhibitor; 0.3 µM): -6%
O=C(Nc1ccc(Oc2ccc(F)cc2)cc1)N1CCc2ncccc2[C@H]1c1ccc(F)cc1  remaining binding (cell-free assay, competition with immobilised ligand; 1 µM): 100%
Nc1nc(NC2CCCCC2)sc1C(=O)c1ccccc1  remaining activity (enzyme activity, inhibitor; 10 µM): 22%
O=C(Nc1cnn(-c2csc(C(=O)NC3COC3)c2)c1)Nc1ccccc1Cl  remaining activity (enzyme activity, inhibitor; 5 µM): 101%
Cn1c2c(c3ccc(Cl)c(Cl)c31)C(C#N)C1(CCCC1)NC2=O (centres unmarked)  ΔTm (thermal stability, DSF; 10 µM): 0.9 °C
Oc1cccc(-c2nc(N3CCOCC3)c3oc4ncccc4c3n2)c1  remaining activity (enzyme activity, inhibitor; 10 µM): 100%
Cc1ccc(NC(=O)c2ccc(C)c(C(F)(F)F)c2)cc1C#Cc1nn(C2CCC(O)CC2)c2ncnc(N)c12 (centres unmarked)  remaining signal (cell-free assay; 10 µM): -2%
CC/C(=N\NC(=O)NCc1cccc(O)c1)c1ccc(O)c(C)c1O  inhibition (enzyme activity, inhibitor; 0.1 µM): 0.5%
Cn1c2c(c3ccccc31)C(C#N)C(C)(C)NC2=O (centres unmarked)  ΔTm (thermal stability, DSF; 10 µM): -0.7 °C
Nc1cnc(N2CCc3cc(S(=O)(=O)Nc4c(F)cc(Cl)cc4F)cc(N4CCCC4=O)c32)nc1  remaining binding (cell-free assay, competition with immobilised ligand; 1 µM): 100%
Cn1c(=O)n(-c2ccc(C(C)(C)C#N)cc2)c2c3cc(-c4cnc5ccccc5c4)ccc3ncc21  remaining activity (enzyme activity, inhibitor; 10 µM): 96%
Cn1c2c(Cl)c(Cl)ccc2c2cc(N)[nH]c(=O)c21  ΔTm (thermal stability, DSF; 10 µM): 1.8 °C
CCN(CC)CCNC(=O)c1c(C)[nH]c(/C=C2\C(=O)Nc3ccc(F)cc32)c1C  inhibition (enzyme activity, inhibitor; 10 µM): 3%
